Results gathered from unrelated publications.
Compare with care: the assays were run in different laboratories.
IGF1R: Insulin-like growth factor 1 receptor (IGF1R, Homo sapiens, UniProt P08069)
IGF1R phosphorylated: Insulin-like growth factor 1 receptor, phosphorylated (IGF1R, Homo sapiens, UniProt P08069)

Cc1ccc(C(=O)Nc2ccc(CN3CCN(C)CC3)c(C(F)(F)F)c2)cc1C#Cc1cnc2cccnn12
remaining signal (IGF1R; cell-free assay; 23.5 nM): 84%

CN1CC(Oc2cnc(C#N)cc2-c2ccn3nc(NC(=O)C4CC4)cc3c2)C1
inhibition (IGF1R phosphorylated; enzyme activity; inhibitor; 1 µM): -13%

O=C1NC(=O)c2cc(Nc3ccc(F)cc3)c(Nc3ccc(F)cc3)cc21
remaining signal (IGF1R; cell-free assay; 0.5 µM): 102%

CNc1cccc2cc(C(=O)Nc3ccc(C(=O)O)cc3)c(=O)[nH]c12
inhibition (IGF1R; enzyme activity; inhibitor; 10 µM): 5.2%

N#Cc1ccc(Nc2ccc3[nH]c(=O)[nH]c3c2)c(Cl)c1
remaining binding (IGF1R; cell-free assay; competition with immobilised ligand; 1 µM): 99%

Cc1ccc(C(=O)NCc2ccsc2)cc1C#Cc1cn(C(C)C)c2ncnc(N)c12
activity vs control (IGF1R phosphorylated; enzyme activity; inhibitor; 1 µM): 136%

COc1ccc(Cl)cc1NC(=O)Nc1cc(C)nc2ccccc12
remaining signal (IGF1R; cell-free assay; 0.5 µM): 94.9%

CS(=O)(=O)Nc1cccc(-c2csc(NC(=O)CSc3nc4nccnc4c(=O)n3CCc3ccccc3)n2)c1
inhibition (IGF1R; enzyme activity; inhibitor; 10 µM): 5%

Cc1ccc(NC(=O)c2ccc(C)c(C(F)(F)F)c2)cc1C#Cc1nn(C2CCC(O)CC2)c2ncnc(N)c12 (stereo not drawn)
remaining signal (IGF1R; cell-free assay; 10 µM): 66%

O=C(NCc1ncc(C(F)(F)F)cc1Cl)c1ccc2c(c1)C1(CCS(=O)(=O)CC1)[C@@H](C1CC1)N2S(=O)(=O)c1ccc(F)cc1
remaining binding (IGF1R; cell-free assay; competition with immobilised ligand; 1 µM): 88%

COc1cc(Nc2c(C#N)cnc3cc(OCCCN4CCN(C)CC4)c(OC)cc23)c(Cl)cc1Cl
remaining signal (IGF1R; cell-free assay; 0.5 µM): 91.5%

COc1cc(/C=C/C(=O)CC(=O)/C=C/c2ccc(O)c(OC)c2)ccc1O
activity vs control (IGF1R; enzyme activity; inhibitor; 1 µM): 99%

CNCc1ccc(-c2cc(-c3nc(-c4ccc(S(=O)(=O)C(C)C)cc4)cnc3N)on2)cc1
inhibition (IGF1R; enzyme activity; inhibitor; 0.4 µM): 0%

CS(=O)(=O)N1CCCC(NC(=O)[C@H](CCC2CCCCC2)NC(=O)c2ccc(CNc3ncnc4c3nnn4-c3ccccc3)cc2)C1 (stereo partly drawn)
remaining binding (IGF1R; cell-free assay; competition with immobilised ligand; 0.1 µM): 100%

CCN(CC)CCNC(=O)c1c(C)[nH]c(/C=C2\C(=O)Nc3ccc(F)cc32)c1C
inhibition (IGF1R; enzyme activity; inhibitor; 0.3 µM): 4%

Cc1c(NC(=O)c2cc(C(N)=O)nc3cc(F)ccc23)c(C(F)(F)F)nn1Cc1ccc(C#N)cc1
remaining binding (IGF1R; cell-free assay; competition with immobilised ligand; 1 µM): 100%

COc1cc2ncnc(Nc3ccc(Oc4ccccc4)cc3C)c2cc1OC
inhibition (IGF1R; enzyme activity; inhibitor; 1 µM): 1%

Nc1c(C(=O)NCc2ccc(C(=O)NCCCC3CCCCC3)cc2)cnn1-c1ccccc1
remaining binding (IGF1R; cell-free assay; competition with immobilised ligand; 0.1 µM): 98%

Cc1cc(NC(=O)c2cccc3cc(-c4cccc5[nH]nc(N)c45)ccc23)ccc1F
activity vs control (IGF1R phosphorylated; enzyme activity; inhibitor; 0.1 µM): 100%

C=CC(=O)Nc1cc(Nc2nccc(Nc3cc(Cl)c(F)cc3C(C)(C)O)n2)c(OC)cc1N1CC[C@@H](N(C)C)C1
inhibition (IGF1R; enzyme activity; inhibitor; 1 µM): 35%

CN(C(=O)c1ccccc1)c1cc(N(C)c2ccc3c(c2)CCc2ccc(C(=O)NCCN4CCOCC4)cc2C3=O)ccc1F
remaining binding (IGF1R; cell-free assay; competition with immobilised ligand; 1 µM): 90%
